# The list is not random: actives were taken first. Their share in the collection is about 9.8%.
# PMI activator – activators of human PMI, primary screen, biochemical, fluorescence intensity, near-Km mannose 6-phosphate | Mannose-6-phosphate isomerase (Homo sapiens), P34949 | purified human PMI, coupled resazurin fluorescence, 20 min; active compounds read high; 1 = vehicle control, 0 substrate-free wells | activation factor at 20 µM | 190,000 compounds, 0.005% hits | AID 1214, 2008;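 active means activation factor of 2 or more at 20 µM, relative to plate controls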
# Target sequence (P34949 whole entry, looked up): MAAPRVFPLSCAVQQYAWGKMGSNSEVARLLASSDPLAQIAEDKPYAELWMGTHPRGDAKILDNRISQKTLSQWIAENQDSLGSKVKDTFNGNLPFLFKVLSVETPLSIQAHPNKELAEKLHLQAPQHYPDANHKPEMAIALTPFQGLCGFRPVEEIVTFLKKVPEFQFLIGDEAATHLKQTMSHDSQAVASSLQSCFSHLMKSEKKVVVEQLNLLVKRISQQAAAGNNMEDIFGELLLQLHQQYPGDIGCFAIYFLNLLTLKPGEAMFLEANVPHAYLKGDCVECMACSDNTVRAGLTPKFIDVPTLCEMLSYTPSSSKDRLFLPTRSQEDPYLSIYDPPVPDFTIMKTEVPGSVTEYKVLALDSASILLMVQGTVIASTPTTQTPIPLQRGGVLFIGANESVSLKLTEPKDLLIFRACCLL
# Rad51 HR inh – human RAD51 strand exchange inhibitors, primary screen, biochemical, fluorescence | hRad51 DNA strand exchange, fluorescence dequenching | inhibition, % at 10 µM | 200,000 compounds, 0.085% hits;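 active means inhibition above 40% at the single screening dose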;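 further: 0% = DMSO control wells and 100% = blanks with heterologous ssDNA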
#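 Material: Human Rad51 nucleoprotein filaments preassembled on unlabelled ssDNA | Also added: Labelled 47-mer dsDNA for strand exchange | Dosing: Single dose, 10 µM final compound | Schedule: 30-min compound preincubation and 15-min exchange, both room temperature | Technique: Fluorescence dequenching at 485/520 nm | Measure: Percent inhibition relative to plate controls and blanks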
# L major viab – Leishmania major promastigote growth inhibition, primary screen | Leishmania major promastigotes, resazurin fluorescence viability | inhibition, % at 10 µM | 200,000 compounds, 9% hits | AID 1063, 2008; in the data active means inhibition above about 50%;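 further: promastigotes grown with compound for 44 hours at 28 °C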
# WT yeast gro inh – growth inhibition of WT strain, primary screen, mitochondrial fusion inhibitor project, WT and mutant strains, chemical genetic. mitochondrial fusion phenotypic screen. inhibition, % at 10 µM. 190,000 compounds, 2.1% hits. AID 1362, 2008; in the data active means inhibition above about 58%; tested in S. cerevisiae
# PMI act hi M6P – human PMI activators, high substrate, primary screen, biochemical, fluorescence intensity, near-saturating mannose 6-phosphate | Mannose-6-phosphate isomerase (Homo sapiens), P34949 | coupled PMI enzyme assay, resazurin fluorescence, 20 min; active compounds read high; 1 = untreated enzyme, 0 = substrate-free blank | activation factor at 20 µM | 190,000 compounds, 0.34% hits;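 active means activation factor of 2 or more at 20 µM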
#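 Material: human phosphomannose isomerase with PGI, G6PDH, diaphorase coupling enzymes / Reagent: Man-6-P substrate 1.0 mM / Dosing: single compound dose of 20 µM, 1% DMSO final / Incubation: enzyme reaction with compound 20 min at room temperature / Signal: resorufin fluorescence (Ex 544/Em 590 nm) from resazurin via diaphorase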
# Calpain2 inh – inhibitors of pig calpain II, primary screen, biochemical, fluorogenic peptide substrate, 1536-well; inhibition, % at 16 µM; 220,000 compounds, 0.37% hits; AID 1236, 2008; purified calpain II, 30 min;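 active means inhibition above about 50%, limit read from the data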
# Starred values were filed as active, the others as inactive; i = inactive; x = not tested or not shown.
SMILES,PMI activator,Rad51 HR inh,L major viab,WT yeast gro inh,PMI act hi M6P,Calpain2 inh
CCC(=O)OCn1nnc2ccccc2c1=O,1.1,-11.2,0.2,3.4,1.1,19.6
O=C(Nc1cccc(-c2nc3cccnc3s2)c1)C1c2ccccc2Oc2ccccc21,1,x,-6.7,-6.1,1.1,54.5*
Cc1ccccc1N=C1SC(CC(=O)Nc2ccc3ccccc3c2)C(=O)N1Cc1ccccn1 (stereo not drawn),0.8,-4.8,98.2*,32.7,0.8,-20.5
Cc1ccc(NC(=O)NCc2ccc3c(c2)OCO3)cc1C,1,x,-0.5,-6.6,1,41.2
CCOC(=O)CC1COCCN1Cc1cn[nH]c1-c1cc(OC)c(OC)c(OC)c1 (stereo not drawn),x,x,x,x,x,9.2
Nc1c(S(=O)(=O)c2ccccc2)c2nc3ccccc3nc2n1CCN1CCOCC1,1,x,5.7,12.3,0.9,-266.3
O=C(CS)Nc1ccc2ccccc2c1,x,-0.9,x,x,x,30.2
CCN(CC)C(=O)CSc1nnc(-c2ccccc2)c(-c2ccccc2)n1,1,-0.2,-1.9,6.5,1,2.4
COc1cc2c(C#N)c(N3CCCC3)nc(N)c2c(N)n1,x,2.6,x,x,x,-335.9
O=C(NCCCn1ccnc1)c1cc(-c2ccc(Cl)cc2)nc2ccccc12,0.8,-1.9,98.5*,-4.2,0.9,-47.1
Cc1c2c(nc3ccccc13)CCC(C)C2 (stereo not drawn),1.1,5.7,24.1,16.4,1.1,8.6
COc1ccc(-n2c(SCC3CNC(=O)O3)nnc2-c2ccc(Cl)cc2)cc1 (stereo not drawn),1.1,-0.7,92.4*,-12.3,1.1,-2.3
c1ccc(COc2ccc(CNCc3cccs3)cc2)cc1,1,-6.8,99.1*,34.4,1,4.2
Cc1cc(C(F)(F)F)nn2cnnc12,1,-34.6,-6.5,-3.8,1,-14.1
CCN1C(=O)C(CC(=O)Nc2ccc(F)cc2)N(Cc2cccs2)C1=S (stereo not drawn),0.9,2.0,10.3,11.4,0.9,38.4
c1sc2[n+](c1C13CC4CC(CC(C4)C1)C3)CCS2,1.1,5.9,-2.6,-5.7,1.1,-2.9
Cc1cccc(C2CC(c3ccc(F)cc3)Nc3nc(N)nn32)c1 (stereo not drawn),0.9,4.9,93.2*,8.6,0.9,-26.6
COCCN=c1scc(C)n1/N=C/C1CC2C=CC1C2 (stereo not drawn),0.9,-3.6,6.6,-1.7,0.9,-25.5
CCn1c(-c2ccc(-c3ccccc3)cc2)c[nH]c1=S,1,6.4,16.4,-4.7,1.2,-14.5
CCNc1nc(CC)nc2c1oc1ccccc12,1.2,0.7,56.6*,18.7,1.3,-8.4
Cc1ccc(-c2nc(N)sc2-c2ccc(C)cc2)cc1,0.9,16.7,43.8,79.5*,0.9,61.6*
OC(CN1CCN(Cc2ccccc2)CC1)Cn1c2ccccc2c2ccccc21 (stereo not drawn),1,x,80.6*,42.7,1,-2.9
COc1ccc(Cl)cc1NC(=O)NC(C)C,0.9,9.2,94.8*,13.7,1,31.4
O=C(c1cnn2c(C(F)(F)F)cc(-c3cccs3)nc12)N1CCN(C(c2ccccc2)c2ccccc2)CC1,1,1.2,97.4*,3.4,1,-63.5
Cn1c(=O)c2c(SCC(=O)N3CCOCC3)nc(CC(C)(C)C)nc2n(C)c1=O,0.9,2.7,8.8,2.0,0.9,9.2
SMILES,PMI activator,Rad51 HR inh,L major viab,WT yeast gro inh,PMI act hi M6P,Calpain2 inh
CCOC(=O)N1CCN(C(=O)CSc2nnc(COc3ccc(Cl)cc3)o2)CC1,0.9,-1.8,-6.9,-4.7,1,-11.3
COc1cc(C2NC(=O)CS2)cc(OC)c1OC (stereo not drawn),1.1,x,86.4*,-4.1,1.1,28.6
CN(Cc1nc(-c2cnccn2)no1)CC1CCN(Cc2ccccc2)CC1,1,2.5,91.1*,-3.6,1,-14.2
O=[N+]([O-])c1nn(-c2ccccc2)[n+]([O-])c1N1CCN(c2ccccc2F)CC1,1.1,5.7,44.5,-10.2,1,2.1
O=c1c2cccc3c2c(nn1CN1CCOCC1)-c1ccccc1-3,1.1,0.7,23.3,-0.1,1.1,-126.7
O=C(Nc1ccccc1)N(c1ccccc1)C1C=CS(=O)(=O)C1 (stereo not drawn),x,4.5,x,x,x,-2.3
O=[N+]([O-])c1ccccc1-c1ccc(/C=N/n2cnnc2)o1,0.8,-1.6,-1.2,8.1,0.5,-20.0
COc1ccc(-n2c(SCc3ccc([N+](=O)[O-])cc3)nnc2-c2ccc(C)cc2)cc1,0.9,-8.4,16.0,42.6,1,12.7
NC(=S)n1[nH]c(-c2ccc([N+](=O)[O-])cc2)c(N=Nc2cccc(Cl)c2)c1=O,0.9,2.5,46.6,74.7*,1,-169.6
COCCCNC(=S)N1CCC(NC(=O)Nc2ccc(C)cc2)CC1,0.9,x,-4.1,-12.3,0.9,8.7
CCc1nn(-c2ccccc2)c(=S)c2ccccc12,0.8,-8.0,3.7,1.0,0.9,18.7
Cc1cc(N=Cc2c(O)n(-c3cccc(Cl)c3)c(=O)c3ccccc23)no1,1,8.3,1.3,7.3,1.1,-5.6
CC1CC(C)CN(C2CCN(Cc3cccnc3)CC2)C1 (stereo not drawn),0.9,-1.5,-4.5,63.3*,1,-26.6
Cc1cc(C(=O)COC(=O)c2ccc[nH]c2=O)c(C)n1-c1ccc(F)cc1,0.9,-3.6,69.5*,-5.2,1,28.7
O=C1OCCN1/N=C/c1ccc([N+](=O)[O-])o1,1.2,-5.9,93.3*,-11.9,1.1,17.9
CC1CN(C(=O)c2ccccc2)c2ccccc2NC1=O (stereo not drawn),1,7.3,-0.1,-1.3,1,13.3
Cc1nc2ccccc2c(=O)n1NC(=O)c1ccc([N+](=O)[O-])cc1,1.1,5.2,-7.1,8.8,1.1,37.5
Cc1ccc(OCC(=O)N/N=C2/SCC(=O)N2Cc2ccccc2)cc1,1,-2.3,67.0*,-8.9,1,-2.0
Cc1ccc(C(=O)NNS(=O)(=O)c2ccccc2[N+](=O)[O-])cc1,1,6.9,-13.4,-8.1,1.1,-25.2
O=C(c1cc(F)c(F)cc1Cl)N1CCN(c2ccc([N+](=O)[O-])c3ncccc23)CC1,0.8,8.7,57.4*,2.7,0.5,-1.9
COc1ccccc1-n1c(SCC(=O)Nc2cccc(S(N)(=O)=O)c2)nc2ccccc2c1=O,0.9,9.4,-2.2,5.7,0.6,-32.4
CCc1nc(N(CC)CC)c2oc3ccccc3c2n1,x,-6.8,30.9,28.3,x,18.5
Brc1cc2c(cc1/C=N/Nc1nc(N3CCCC3)nc(N3CCOCC3)n1)OCO2,0.9,-2.9,6.9,16.1,1,-167.8
CNC(=S)NC1CC2CCC(C1)N2Cc1ccccc1 (stereo not drawn),1,0.4,85.7*,8.1,1.1,15.1

# Bioassay records as filed in PubChem.
